According to article PMC5088049 (Pharmacogenetics and genomics, 2016):

Columns and labels:
Type in all cases: in vitro ADME
[1] = target: AKR1C1 (Homo sapiens, UniProt Q04828); test: Kinetics of EXE reduction to 17β-DHE, recombinant AKR1C1; conditions: wildtype AKR1C1
[2] = target: T1, AKR1C2 (Homo sapiens, UniProt P52895); test: Kinetics of EXE reduction to 17β-DHE, recombinant AKR1C2; conditions: wildtype AKR1C2
[3] = Kinetics of EXE reduction to 17β-DHE, pooled human liver cytosol
[4] = target: AKR1C3 Arg258Cys (Homo sapiens, UniProt P42330, R258C); test: Kinetics of EXE reduction to 17β-DHE, recombinant AKR1C3 Arg258Cys
[5] = target: T2, AKR1C3 (Homo sapiens, UniProt P42330); test: Metabolite identification, overnight incubation with recombinant AKR1C3; conditions: 200 µM EXE, 18-h incubation, 1.5 µg recombinant AKR1C3
In short: (§1)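 Wildtype enzyme was His-tagged, expressed in E. coli BL21 (IPTG induction), Ni-NTA purified and dialysed against PBS. It was stopped with ice-cold acetonitrile and centrifuged. UPLC/ESI+ full scan (m/z 100–450) was followed by targeted MS/MS transitions. Retention times were matched to synthetic 17α/17β-dihydro standards.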

[6] = target: T1, AKR1C2; test: Metabolite identification, overnight incubation with recombinant AKR1C2; conditions: 200 µM EXE, 18-h incubation, 1.5 µg recombinant AKR1C2
In short: as §1

[7] = target: T2, AKR1C3; test: Kinetics of EXE reduction to 17β-DHE, recombinant AKR1C3
[8] = target: T3, AKR1C2 Phe46Tyr (Homo sapiens, UniProt P52895, F46Y); test: Kinetics of EXE reduction to 17β-DHE, recombinant AKR1C2 Phe46Tyr; conditions: VMAX/KM
T3 sequence (P52895 1-323 F46Y): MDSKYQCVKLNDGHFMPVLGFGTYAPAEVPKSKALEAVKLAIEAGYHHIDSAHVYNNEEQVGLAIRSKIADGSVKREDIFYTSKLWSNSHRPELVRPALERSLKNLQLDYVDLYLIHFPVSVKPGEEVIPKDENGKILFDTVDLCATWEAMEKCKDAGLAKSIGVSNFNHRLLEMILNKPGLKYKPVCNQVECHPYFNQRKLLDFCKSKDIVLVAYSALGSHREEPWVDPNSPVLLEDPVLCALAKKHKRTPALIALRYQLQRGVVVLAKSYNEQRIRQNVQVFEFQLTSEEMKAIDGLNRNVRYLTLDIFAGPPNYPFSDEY

[9] = target: AKR1C3 His5Gln (Homo sapiens, UniProt P42330, H5Q); test: Kinetics of EXE reduction to 17β-DHE, recombinant AKR1C3 His5Gln
[10] = target: T4, CBR1 (Homo sapiens, UniProt P16152); test: Metabolite identification, overnight incubation with recombinant CBR1; conditions: 200 µM EXE, 18-h incubation, 1.5 µg recombinant CBR1
T4 sequence (P16152 1-277): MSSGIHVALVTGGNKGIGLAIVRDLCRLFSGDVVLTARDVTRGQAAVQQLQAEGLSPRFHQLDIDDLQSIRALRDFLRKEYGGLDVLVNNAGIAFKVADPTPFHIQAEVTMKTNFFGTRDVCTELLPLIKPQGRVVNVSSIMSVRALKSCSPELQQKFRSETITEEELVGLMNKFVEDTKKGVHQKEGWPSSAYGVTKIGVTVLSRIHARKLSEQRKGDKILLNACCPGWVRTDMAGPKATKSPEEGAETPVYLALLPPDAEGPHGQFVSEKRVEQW
In short: as §1

[11] = target: T5, AKR1C4 (Homo sapiens, UniProt P17516); test: Kinetics of EXE reduction to 17β-DHE, recombinant AKR1C4; conditions: wildtype AKR1C4; for VMAX: normalized to enzyme purity
T5 sequence (P17516 1-323): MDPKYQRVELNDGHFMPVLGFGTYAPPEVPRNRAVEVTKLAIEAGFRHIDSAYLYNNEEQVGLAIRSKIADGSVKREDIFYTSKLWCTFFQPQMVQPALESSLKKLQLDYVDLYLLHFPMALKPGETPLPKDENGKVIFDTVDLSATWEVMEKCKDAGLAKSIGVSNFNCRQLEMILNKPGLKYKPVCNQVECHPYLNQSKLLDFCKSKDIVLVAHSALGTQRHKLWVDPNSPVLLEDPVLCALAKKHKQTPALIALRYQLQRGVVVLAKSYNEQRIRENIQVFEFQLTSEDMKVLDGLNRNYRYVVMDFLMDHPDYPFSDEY

Sequence of AKR1C3 His5Gln (P42330 whole entry H5Q): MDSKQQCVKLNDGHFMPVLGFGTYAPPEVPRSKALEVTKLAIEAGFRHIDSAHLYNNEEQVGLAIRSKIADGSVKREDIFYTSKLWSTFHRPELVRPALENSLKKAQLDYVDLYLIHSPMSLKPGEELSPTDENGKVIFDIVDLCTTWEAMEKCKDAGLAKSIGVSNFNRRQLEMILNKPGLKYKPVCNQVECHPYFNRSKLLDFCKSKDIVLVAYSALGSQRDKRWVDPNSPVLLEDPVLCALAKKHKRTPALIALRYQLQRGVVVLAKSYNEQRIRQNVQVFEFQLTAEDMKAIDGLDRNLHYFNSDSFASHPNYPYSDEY
T1 sequence (P52895 whole entry): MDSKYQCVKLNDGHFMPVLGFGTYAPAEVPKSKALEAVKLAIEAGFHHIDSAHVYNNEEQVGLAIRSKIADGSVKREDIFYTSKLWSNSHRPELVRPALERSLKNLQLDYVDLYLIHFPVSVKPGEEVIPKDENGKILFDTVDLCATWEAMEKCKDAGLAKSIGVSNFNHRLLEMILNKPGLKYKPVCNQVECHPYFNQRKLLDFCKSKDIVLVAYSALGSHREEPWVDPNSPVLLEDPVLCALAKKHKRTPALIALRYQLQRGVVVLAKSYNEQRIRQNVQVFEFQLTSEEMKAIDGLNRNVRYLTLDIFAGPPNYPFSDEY
Sequence of AKR1C3 Arg258Cys (P42330 whole entry R258C): as the sequence (P42330 whole entry H5Q) above, with Q5H, R258C counted along it
T2 sequence (P42330 whole entry): as the sequence (P42330 whole entry H5Q) above, with Q5H counted along it
Sequence of AKR1C1 (Q04828 whole entry): as the sequence (P52895 whole entry) above, with V38T, H47R, V54L, S87C, M151V, H170R, L172Q counted along it

Q: With `C=C1C[C@@H]2[C@H](CC[C@]3(C)C(=O)CC[C@@H]23)[C@@]2(C)C=CC(=O)C=C12` [exemestane, 6-methylenandrosa-1,4-diene-3-17-dione] as the compound, how does the CLINT ([1]; VMAX/KM) read?
A: 0.002 µL/min/mg

Q: What about the VMAX ([1]; normalized to enzyme purity) of the same compound?
A: 71.1 ± 1.5 picomoles·min^−1·mg^−1

Q: What about the CLINT ([2]; VMAX/KM) of the same compound?
A: 0.0051 µL/min/mg

Q: And the VMAX ([2]; normalized to enzyme purity)?
A: 84.2 ± 15.6 picomoles·min^−1·mg^−1

Q: What about the “maximum rate of 17β-DHE formation (VMAX)” value ([3]; 5 µg pooled HLC, 90-min incubation, EXE 0.5–400 µM) of the same compound?
A: 21 ± 4.8 pmol/min/mg

Q: What about the Km at 90 min ([3]; human, pooled human liver cytosol, pH 7.4) of the same compound?
A: 55.7 ± 1.9 µM

Q: And the Km ([4]; AKR1C3 Arg258Cys (rs62621365), 17β-DHE formation)?
A: 75.8 ± 19.9 µM

Q: What about the CLINT ([4]; AKR1C3 Arg258Cys, VMAX/KM) of the same compound?
A: 3e-05 µL/min/mg

Q: And the VMAX ([4]; AKR1C3 Arg258Cys, normalized to enzyme purity)?
A: 2.3 ± 0.1 picomoles·min^−1·mg^−1

Q: What about the “affinity for EXE of AKR1C3 Arg258Cys relative to wildtype” value ([4]; lower affinity (KM) than wildtype AKR1C3) of the same compound?
A: roughly 6 fold

Q: What about the metabolites formed [5] of the same compound?
A: only 17β-DHE formation

Q: And the metabolites formed [6]?
A: only 17β-DHE formation

Q: And the “VMAX of AKR1C3 relative to AKR1C4” value ([7]; higher than AKR1C4)?
A: 36 fold

Q: What about the Km ([7]; wildtype AKR1C3, 17β-DHE formation) of the same compound?
A: 12.3 ± 1.1 µM

Q: And the CLINT ([7]; wildtype AKR1C3, VMAX/KM)?
A: 0.0068 µL/min/mg

Q: What about the VMAX ([7]; wildtype AKR1C3, normalized to enzyme purity) of the same compound?
A: 83.3 ± 15.4 picomoles·min^−1·mg^−1

Q: And the CLINT [8]?
A: 0.0078 µL/min/mg

Q: What about the Km ([9]; AKR1C3 His5Gln (rs12529), 17β-DHE formation) of the same compound?
A: 17.9 ± 2.9 µM

Q: And the CLINT ([9]; AKR1C3 His5Gln, VMAX/KM)?
A: 0.00021 µL/min/mg

Q: What about the VMAX ([9]; AKR1C3 His5Gln, normalized to enzyme purity) of the same compound?
A: 3.8 ± 0.1 picomoles·min^−1·mg^−1

Q: And the metabolites formed [10]?
A: both stereoisomers of DHE

Q: And the Km ([11]; 17β-DHE formation)?
A: 9.7 ± 1.9 µM

Q: And the CLINT ([11]; VMAX/KM)?
A: 0.00024 µL/min/mg

Q: What about the VMAX [11] of the same compound?
A: 2.3 ± 0.6 picomoles·min^−1·mg^−1

Q: And the VMAX ([11]; listed as EXE)?
A: 2.3 ± 0.6 picomoles·min^−1·mg^−1
